“And” between values parts separate entries of the source, which are not always exact repeats. Equal entries are not always repeated. Where two headings read alike, the source gives them in different places.

Data set [1] addresses T1, α/β1 20S proteasome complex (Salinispora tropica, UniProt A4X744).
T1 sequence (A4X744 54-279): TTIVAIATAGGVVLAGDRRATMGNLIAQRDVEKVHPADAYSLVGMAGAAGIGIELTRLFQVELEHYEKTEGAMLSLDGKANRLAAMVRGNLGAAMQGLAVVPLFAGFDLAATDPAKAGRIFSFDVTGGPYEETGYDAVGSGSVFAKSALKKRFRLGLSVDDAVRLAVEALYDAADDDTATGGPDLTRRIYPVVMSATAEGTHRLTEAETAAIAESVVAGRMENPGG
T1 sequence (A4X745 1-260 partner): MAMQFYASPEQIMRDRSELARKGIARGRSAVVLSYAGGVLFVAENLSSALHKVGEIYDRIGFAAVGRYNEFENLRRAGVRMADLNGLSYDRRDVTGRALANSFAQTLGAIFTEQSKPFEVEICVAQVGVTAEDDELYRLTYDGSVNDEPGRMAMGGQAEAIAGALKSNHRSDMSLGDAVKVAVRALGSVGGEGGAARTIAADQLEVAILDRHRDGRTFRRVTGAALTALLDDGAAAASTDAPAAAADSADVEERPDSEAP
The data set is described as follows: Proteasome inhibition. Type of data set: biochemical.

The target in data set [2] is T2, α/SalI 20S proteasome complex (Salinispora tropica, UniProt A4X3P0).
T2 sequence (A4X3P0 49-282): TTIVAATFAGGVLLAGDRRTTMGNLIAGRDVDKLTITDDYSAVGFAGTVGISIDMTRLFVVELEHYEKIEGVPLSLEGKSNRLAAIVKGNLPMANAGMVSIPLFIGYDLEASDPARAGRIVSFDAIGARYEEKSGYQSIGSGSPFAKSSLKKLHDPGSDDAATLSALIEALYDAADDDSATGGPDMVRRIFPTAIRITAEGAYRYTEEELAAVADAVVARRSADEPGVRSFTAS
T2 sequence (A4X745 1-260 partner): T1 sequence (A4X745 1-260 partner)
The data set is described as follows: Proteasome inhibition. The format is biochemical. As to conditions: for fold increase in IC50 with the α/SalI complex in comparison to the α/β1 complex (resistance): α/SalI versus α/β1.

Data set [3] concerns the target T3, α/β1 M45F proteasome complex (Salinispora tropica, UniProt A4X744, M98F).
T3 sequence (A4X744 54-279 M98F): T1 sequence (A4X744 54-279)
T3 sequence (A4X745 1-260 partner): T1 sequence (A4X745 1-260 partner)
The data set is described as follows: Proteasome inhibition. The format is biochemical.

The target of data set [4] is T4, α/β1 A49V proteasome complex (Salinispora tropica, UniProt A4X744, A102V).
T4 sequence (A4X744 54-279 A102V): T1 sequence (A4X744 54-279)
T4 sequence (A4X745 1-260 partner): T1 sequence (A4X745 1-260 partner)
The data set is described as follows: Proteasome inhibition. The format is biochemical.

The target of data set [5] is T5, α/β1 M45F/A49V proteasome complex (Salinispora tropica, UniProt A4X744, A102V/M98F).
T5 sequence (A4X744 54-279 M98F/A102V): T1 sequence (A4X744 54-279)
T5 sequence (A4X745 1-260 partner): T1 sequence (A4X745 1-260 partner)
The data set is described as follows: Proteasome inhibition. The format is biochemical.

Data set [6] has as its target T6, α/SalI F45M proteasome complex (Salinispora tropica, UniProt A4X3P0, F93M).
T6 sequence (A4X3P0 49-282 F93M): T2 sequence (A4X3P0 49-282)
T6 sequence (A4X745 1-260 partner): T1 sequence (A4X745 1-260 partner)
The data set is described as follows: Proteasome inhibition. Type of data set: biochemical.

Data set [7] addresses T1, α/β1 20S proteasome complex. The data set is described as follows: Time-dependence of inhibition, α/β1. The format is biochemical. The conditions noted are these: 0.5–100 μM inhibitor, Z-VKM-amc, 3.5 h, 30 °C. In a few lines:
(§1)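 Purified S. tropica α/β1 or α/SalI complex (His6-α, E. coli-expressed) in 50 mM Tris-HCl pH 8.0. Test compound (0.5–100 μM final) and 40 μM Z-VKM-amc were pre-warmed to 30 °C. Pre-warmed enzyme was added to 20 μg ml−1 (27 nM) final. Fluorescence (ex 355/em 460 nm) was read every minute for 3.5 h at a constant 30 °C.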

In data set [8] the target is T2, α/SalI 20S proteasome complex. The data set is described as follows: Time-dependence of inhibition, α/SalI. Type of data set: biochemical. As to conditions: 0.5–100 μM inhibitor, Z-VKM-amc, 3.5 h, 30 °C. In a few lines:
as §1

Data set [9] concerns the target T1, α/β1 20S proteasome complex. The data set is described as follows: Irreversibility of inhibition. Type of data set: biochemical. The conditions noted are these: 250 μM inhibitor for 1.5 h at 30 °C, Z-VKM-amc. In a few lines: (§2)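 Recombinant S. tropica proteasome (His6-tagged α coexpressed with untagged β1 or SalI in E. coli BL21(DE3); Ni-NTA then size-exclusion purified). Enzyme at 20 μg ml−1 in 50 mM Tris-HCl pH 8.0 was held with 250 μM test compound or matching DMSO, 1.5 h, 30 °C. It was buffer-exchanged three times on 30 kDa cutoff filters, then added to 40 μM Z-VKM-amc. Fluorescence (ex 355/em 460 nm) was read every minute for 3 h at 30 °C.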

In data set [10] the target is T2, α/SalI 20S proteasome complex. The data set is described as follows: Irreversibility of inhibition. As to conditions: 250 μM inhibitor for 1.5 h at 30 °C, Z-VKM-amc. Type of data set: biochemical. In a few lines: as §2
The data set “native gel or EMSA” deals with the molecule itself. The data set is described as follows: native gel or EMSA. Background: A gel shift assay detects complexes by their altered migration in electrophoresis.
Setting [11] is: IC50, α/SalI complex, substrate Z-VKM-amc 40 μM, mean ± SD, N = 3.

Take `CCC[C@H](O)[C@@]12NC(=O)[C@H](CCCl)[C@]1(C)OC2=O` [Salinosporamide X5, salinosporamide X5]: the IC50 in [1] and in [2] was more than 250 µM throughout.

For the molecule `C[C@@]12OC(=O)[C@]1([C@@H](O)[C@@H]1C=CCCC1)NC(=O)[C@@H]2CCCl` [Salinosporamide A, salinosporamide A], the IC50 (usually the concentration that gives 50% inhibition) in data set [3] is 1.2 ± 0.1 µM; in [4] it was 13.6 ± 2.2 µM; in data set [5], 15.3 ± 2.2 µM; in [2] (IC50, α/SalI complex, substrate Suc-LLVY-amc 40 μM, mean ± SD, N = 3), 52 ± 3.5 µM; in data set [2] (setting [11]), 36.8 ± 2.4 µM; in [6] it was 45.5 ± 2.3 µM. In [4] (α/β1 A49V versus wild-type α/β1, Z-VKM-amc), the “increase in IC50 of α/β1 A49V mutant” value was “greater than a ten-fold increase”. In addition, the “fold increase in IC50 with the α/SalI complex in comparison to the α/β1 complex (resistance)” value (from here on “fold increase in IC50”) in [2] is 16–30 fold and 30 fold. The time-dependence of inhibition result in data set [7] and in [8] was “time-dependent inhibition” each time. Besides, the “recovery of proteolytic activity after buffer exchange to remove inhibitor” value in data set [9] and in [10] was “no recovery of proteolytic activity” in each case.

Take `C[C@@]12OC(=O)[C@]1([C@@H](O)[C@@H]1C=CCC1)NC(=O)[C@@H]2CCCl` [Salinosporamide X7, salinosporamide X7]: the IC50 in [1] is 3.6 ± 0.2 µM; in [2], more than 250 µM.

In data set [2] (setting [11]), `CC[C@H]1C(=O)N[C@@]2([C@@H](O)[C@@H]3C=CCCC3)C(=O)O[C@@]12C` [Salinosporamide B, salinosporamide B] displayed an IC50 of 139 ± 27.3 µM. Besides, in data set [2], the “fold increase in IC50” value is 7 fold.

`CC(C)[C@H](O)[C@@]12NC(=O)[C@H](CCCl)[C@]1(C)OC2=O` [Antiprotealide, antiprotealide]: the IC50 was 104 ± 7.2 µM in data set [1] and more than 250 µM in data set [2].

The molecule `CC(C)C[C@H](NC(=O)[C@H](Cc1ccccc1)NC(=O)c1cnccn1)B(O)O` [Bortezomib, bortezomib, reference compound] had an IC50 in [2] (setting [11]) of 42.7 ± 3.4 µM. In addition, in data set [2], the “fold increase in IC50” value is reported as 13 fold.

Regarding `C[C@@]12OC(=O)[C@]1([C@@H](O)C1CCC1)NC(=O)[C@@H]2CCCl` [Salinosporamide X3, salinosporamide X3], the IC50 in data set [1] and in data set [2] was more than 250 µM each time.

B1: Salinispora tropica CNB-440 20S proteasome α-subunit (Strop_2245) (natural protein, UniProt A4X745 1-260, looked up)
chain: T1 sequence (A4X745 1-260 partner)
On to B1, for which the binding result in “native gel or EMSA” is reported as “binds”.

B2: SalI, proteasome β-subunit of the salinosporamide biosynthetic gene cluster (Strop_1015) (natural protein, Salinispora tropica CNB-440, UniProt A4X3P0 49-282, looked up)
chain: T2 sequence (A4X3P0 49-282)
Take B2: in the data set “native gel or EMSA”, the binding result was “binds”.

B3: Salinispora tropica CNB-440 20S proteasome β-subunit β1 (Strop_2244) (natural protein, UniProt A4X744 54-279, looked up)
chain: T1 sequence (A4X744 54-279)
On to B3, for which the binding result in “native gel or EMSA” was “binds”.

These data come from paper PMC3220761 (ACS chemical biology, 2011).
